ChEMBL document CHEMBL1122273, “5-sulfamoylorthanilic acids, a sulfonamide series with salidiuretic activity” (J Med Chem, 1983)
Calls of active or inactive are those of the source. The rule behind the calls is not given here.

Columns and labels:
Canis familiaris [1] = test: Saluretic activity in the dog measured as concentration of K+ in urinary excretion (2 animals/dose) at (dose 1.56 mg/Kg, po); format: functional, Canis lupus familiaris, Urine
Procedure, shortened: (§1)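 Male beagles trained to rest on a table and to accept stomach tube and catheter. Food withdrawn 24 h before, tap water ad libitum. Bladder emptied by catheter, then 20 mL/kg tap water by stomach tube. Catheterized hourly up to 8 h with 4 mL/kg water orally each time; first 2 h urine served as control. Oral dosing after second catheterization. Pooled 1–6 h urine; Na⁺/K⁺ by flame photometry, Cl⁻ argentometrically.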

Rattus norvegicus [2] = organism: Rattus norvegicus; test: Saluretic activity in the rat measured as concentration of chloride in urine; format: functional
Procedure, shortened: (§2)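 Rats deprived of food 24 h, water ad libitum, dosed 50 mg/kg by stomach tube as suspension in 2% starch, no extra water load. Groups of three in diuresis funnels; urine over first 5 h collected. Na⁺ and K⁺ by flame photometry, Cl⁻ argentometrically; expressed as mequiv/kg.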

Canis familiaris [3] = test: Salidiuretic activity on the basis of the 1.56 mg/Kg po dog assay; compound was moderately active; format: functional, organism-based; conditions: Canis lupus familiaris; Urine
Rattus norvegicus [4] = organism: Rattus norvegicus; test: Diuretic activity in the rats, determined by a modified Lipschitz test; format: functional, Urine
Procedure, shortened: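 Modified Lipschitz test: rats deprived of water 24 h, grouped in threes of similar weight in diuresis funnels. Oral dose of 50 mg/kg, suspended in 2% starch solution, by stomach tube.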

Canis familiaris [5] = test: Diuretic activity in the dog (2 animals/dose) at (dose 1.56 mg/Kg), when administered perorally; format: functional, Canis lupus familiaris, Urine
Procedure, shortened: (§3)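 Trained male beagles, fasted 24 h with tap water ad libitum. Bladder emptied by catheter, then 20 mL/kg tap water by stomach tube, with 4 mL/kg water at each hourly catheterization up to 8 h. The first 2 h of urine served as control. Oral dosing came after the second catheterization, and 1–6 h urine was pooled. Na⁺ and K⁺ were measured by flame photometry, Cl⁻ argentometrically, in mequiv/kg.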

[6] = It is the ratio, measured as saluretic activity in the dog as concentration of Na+ in urinary excretion (dose 1.56 mg/Kg, po) to that of K; format: functional, Urine; procedure, shortened: as §3
Rattus norvegicus [7] = test: Salidiuretic activity on the basis of the 50 mg/kg po rat assay; compound was active; format: functional, organism-based; set-up: dose 50 mg/kg; conditions: Urine
Rattus norvegicus [8] = organism: Rattus norvegicus; test: Saluretic activity in the rat measured as concentration of Na+ in urine; format: functional; procedure, shortened: as §2
Rattus norvegicus [9] = organism: Rattus norvegicus; test: Saluretic activity in the rat measured as concentration of K+ in urine; format: functional; procedure, shortened: as §2
Canis familiaris [10] = test: Saluretic activity in the dog measured as concentration of Cl - in urinary excretion (2 animals/dose) at (dose 1.56 mg/Kg, po); format: functional, Canis lupus familiaris, Urine
Procedure, shortened: (§4)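 Male beagles trained to the procedures, food withdrawn 24 h before, tap water ad libitum. Bladder emptied by catheter, then 20 mL/kg tap water by stomach tube, plus 4 mL/kg orally at each hourly catheterization up to 8 h. The first 2 h of urine served as control. Compound given orally after the second catheterization. Urine from 1–6 h post-dose pooled; Na⁺ and K⁺ by flame photometry, Cl⁻ argentometrically, in mequiv/kg.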

[11] = It is the ratio, measured as saluretic activity in the dog as concentration of Cl- in urinary excretion (dose 1.56 mg/Kg, po) to that of (Na+)+(K+); format: functional, Urine; procedure, shortened: as §3
Canis familiaris [12] = test: Saluretic activity in the dog measured as concentration of Na+ in urinary excretion (2 animals/dose) at (dose 1.56 mg/Kg, po); format: functional, Canis lupus familiaris, Urine; procedure, shortened: as §1
Rattus norvegicus [13] = test: Salidiuretic activity on the basis of the 50 mg/kg perorally rat assay; Compound was highly active; format: functional, organism-based; set-up: dose 50 mg/kg; conditions: Urine
Canis familiaris [14] = test: Salidiuretic activity on the basis of the 1.56 mg/Kg perorally dog assay; Compound was highly active; format: functional, organism-based; conditions: Canis lupus familiaris; Urine
Canis familiaris [15] = test: Saluretic activity in the dog measured as concentration of Cl - in urinary excretion (2 animals/dose) at (dose 1.56 mg/Kg, perorally); format: functional, Canis lupus familiaris, Urine; procedure, shortened: as §4
Rattus norvegicus [16] = test: Salidiuretic activity on the basis of the 50 mg/kg perorally rat assay; NA means inactive; conditions: Urine
[17] = It is the ratio, measured as saluretic activity in the dog as concentration of Cl- in urinary excretion (dose 1.56 mg/Kg, perorally) to that of (Na+)+(K+); format: functional, Urine; procedure, shortened: as §3
Canis familiaris [18] = test: Salidiuretic activity on the basis of the 1.56 mg/Kg perorally dog assay; compound was found to be active; format: functional, organism-based; conditions: Canis lupus familiaris; Urine
[19] = It is the ratio, measured as saluretic activity in the dog as concentration of Na+ in urinary excretion (dose 1.56 mg/Kg, perorally) to that of K; format: functional, Urine; procedure, shortened: as §3
Canis familiaris [20] = test: Saluretic activity in the dog measured as concentration of Na+ in urinary excretion (2 animals/dose) at (dose 1.56 mg/Kg, perorally); format: functional, Canis lupus familiaris, Urine; procedure, shortened: as §1
Canis familiaris [21] = test: Saluretic activity in the dog measured as concentration of K+ in urinary excretion (2 animals/dose) at (dose 1.56 mg/Kg, perorally); format: functional, Canis lupus familiaris, Urine; procedure, shortened: as §4
Rattus norvegicus [22] = test: Salidiuretic activity on the basis of the 50 mg/kg po rat assay; compound was found to be active; format: functional, organism-based; set-up: dose 50 mg/kg; conditions: Urine
Canis familiaris [23] = test: Salidiuretic activity on the basis of the 1.56 mg/Kg po dog assay; compound was found to be active; format: functional, organism-based; conditions: Canis lupus familiaris; Urine
Canis familiaris [24] = test: Sailuric activity in the dog measured as concentration of K+ in urinary excretion (2 animals/dose) at (dose 1.56 mg/Kg, po); format: functional, Canis lupus familiaris, Urine; procedure, shortened: as §4
Canis familiaris [25] = test: Salidiuretic activity on the basis of the 1.56 mg/Kg po dog assay; compound is found to be active; format: functional, organism-based; conditions: Canis lupus familiaris; Urine
Rattus norvegicus [26] = test: Salidiuretic activity on the basis of the 50 mg/kg po rat assay; Compound is found to be modetately active; format: functional, organism-based; set-up: dose 50 mg/kg; conditions: Urine
Canis familiaris [27] = test: Sailuric activity in the dog measured as concentration of Cl - in urinary excretion (2 animals/dose) at (dose 1.56 mg/Kg, po); format: functional, Canis lupus familiaris, Urine; procedure, shortened: as §4
Rattus norvegicus [28] = test: Salidiuretic activity on the basis of the 50 mg/kg po rat assay; Compound was moderately active active; format: functional, organism-based; set-up: dose 50 mg/kg; conditions: Urine
Canis familiaris [29] = test: Salidiuretic activity on the basis of the 1.56 mg/Kg po dog assay; Compound was highly active; format: functional, organism-based; conditions: Canis lupus familiaris; Urine
Rattus norvegicus [30] = test: Salidiuretic activity on the basis of the 50 mg/kg perorally in rat assay; compound is found to be highly active.; conditions: Urine
Canis familiaris [31] = test: Salidiuretic activity on the basis of the 1.56 mg/Kg perorally in dog assay; compound is found to be highly active.; format: functional, organism-based; conditions: Canis lupus familiaris; Urine
Rattus norvegicus [32] = test: Salidiuretic activity on the basis of the 50 mg/kg perorally rat assay; compound was found to be highly active; format: functional, organism-based; set-up: dose 50 mg/kg; conditions: Urine
Canis familiaris [33] = test: Salidiuretic activity on the basis of the 1.56 mg/Kg perorally dog assay; compound was found to be highly active; format: functional, organism-based; conditions: Canis lupus familiaris; Urine
Rattus norvegicus [34] = test: Salidiuretic activity on the basis of the 50 mg/kg po rat assay; Compound was active; conditions: Urine

Compound	Saluretic activity (Rattus norvegicus [2])	Diuretic activity (Rattus norvegicus [4])	Diuretic activity (Canis familiaris [5])	Ratio [6]	Saluretic activity (Rattus norvegicus [8])	Saluretic activity (Rattus norvegicus [9])	Saldiuretic activity (Canis familiaris [10])	Ratio [11]	Saluretic activity (Canis familiaris [12])	Ratio [17]	Ratio [19]	Saluretic activity (Canis familiaris [20])	other results
NS(=O)(=O)c1cc(S(=O)(=O)[O-])c(NCc2ccccc2)cc1S(=O)(=O)C1CCCCC1.[Na+]	1.8 m equiv 5hr-1 kg-1	0.5 mL/kg	51 ml kg-1 6hr-1	5.8	2 m equiv 5hr-1 kg-1	1.7 m equiv 5hr-1 kg-1	3.94 m equiv 6hr-1 kg-1	1.05	3.23 m equiv 6hr-1 kg-1	–	–	–	Saluretic activity (Canis familiaris [1]): 0.56 m equiv 6hr-1 kg-1; Saldiuretic activity (Canis familiaris [3]): Weak activity; Saldiuretic activity (Rattus norvegicus [7]): Active
CN(c1ccccc1)c1cc(NCc2ccco2)c(S(=O)(=O)O)cc1S(N)(=O)=O	–	–	–	–	–	–	–	–	–	–	–	–	Saldiuretic activity (Rattus norvegicus [13]): Active; Saldiuretic activity (Canis familiaris [14]): Active
NS(=O)(=O)c1cc(S(=O)(=O)[O-])c(NCCc2ccco2)cc1Oc1ccccc1.[K+]	0.9 m equiv 5hr-1 kg-1	1.2 mL/kg	35.2 ml kg-1 6hr-1	–	0.6 m equiv 5hr-1 kg-1	0.7 m equiv 5hr-1 kg-1	–	–	–	1.1	4.2	0.89 m equiv 6hr-1 kg-1	Saldiuretic activity (Canis familiaris [15]): 1.18 m equiv 6hr-1 kg-1; Diuretic activity (Rattus norvegicus [16]): inactive; Saldiuretic activity (Canis familiaris [18]): Active; Saluretic activity (Canis familiaris [21]): 0.21 m equiv 6hr-1 kg-1
N.NS(=O)(=O)c1cc(S(=O)(=O)O)c(NCc2ccccc2)cc1Oc1ccccc1	6.9 m equiv 5hr-1 kg-1	3 mL/kg	48 ml kg-1 6hr-1	–	4.9 m equiv 5hr-1 kg-1	2.2 m equiv 5hr-1 kg-1	–	–	–	1.1	5.9	3.12 m equiv 6hr-1 kg-1	Saldiuretic activity (Canis familiaris [15]): 3.91 m equiv 6hr-1 kg-1; Saldiuretic activity (Rattus norvegicus [22]): Active; Saldiuretic activity (Canis familiaris [23]): Active; Saluretic activity (Canis familiaris [21]): 0.53 m equiv 6hr-1 kg-1
NCc1ccccc1.NS(=O)(=O)c1cc(S(=O)(=O)O)c(NCc2ccccc2)cc1Cl	1.2 m equiv 5hr-1 kg-1	1.4 mL/kg	40.4 ml kg-1 6hr-1	–	1.4 m equiv 5hr-1 kg-1	1.4 m equiv 5hr-1 kg-1	–	–	–	1.05	4.7	1.65 m equiv 6hr-1 kg-1	Saluretic activity (Canis familiaris [24]): 0.35 m equiv 6hr-1 kg-1; Saldiuretic activity (Canis familiaris [25]): Active; Saldiuretic activity (Rattus norvegicus [26]): Weak activity; Saldiuretic activity (Canis familiaris [27]): 2.07 m equiv 6hr-1 kg-1
CN(c1ccccc1)c1cc(NCc2ccccc2)c(S(=O)(=O)[O-])cc1S(N)(=O)=O.[Na+]	4 m equiv 5hr-1 kg-1	2.6 mL/kg	71.7 ml kg-1 6hr-1	4.4	3.5 m equiv 5hr-1 kg-1	1.4 m equiv 5hr-1 kg-1	7.34 m equiv 6hr-1 kg-1	0.9	6.59 m equiv 6hr-1 kg-1	–	–	–	Saluretic activity (Canis familiaris [1]): 1.51 m equiv 6hr-1 kg-1; Saldiuretic activity (Rattus norvegicus [28]): Active; Saldiuretic activity (Canis familiaris [29]): Active
NCc1ccco1.NS(=O)(=O)c1cc(S(=O)(=O)O)c(NCc2ccco2)cc1Cl	–	–	–	–	–	–	–	–	–	–	–	–	Saldiuretic activity (Rattus norvegicus [30]): Active; Saldiuretic activity (Canis familiaris [31]): Active
NS(=O)(=O)c1cc(S(=O)(=O)O)c(NCc2ccco2)cc1Oc1ccccc1	–	–	–	–	–	–	–	–	–	–	–	–	Saldiuretic activity (Rattus norvegicus [32]): Active; Saldiuretic activity (Canis familiaris [33]): Active
CN(c1ccccc1)c1cc(NCc2cccs2)c(S(=O)(=O)[O-])cc1S(N)(=O)=O.[Na+]	2 m equiv 5hr-1 kg-1	1.8 mL/kg	70.6 ml kg-1 6hr-1	4.3	1.8 m equiv 5hr-1 kg-1	0.7 m equiv 5hr-1 kg-1	7.03 m equiv 6hr-1 kg-1	0.95	5.86 m equiv 6hr-1 kg-1	–	–	–	Saldiuretic activity (Canis familiaris [1]): 1.37 mequiv kg-1 6hr-1; Saldiuretic activity (Rattus norvegicus [34]): Active; Saldiuretic activity (Canis familiaris [29]): Active
